Drawing on ChEMBL document CHEMBL4007456, “Heterocyclyl Tetracyclines. 1. 7-Trifluoromethyl-8-Pyrrolidinyltetracyclines: Potent, Broad Spectrum Antibacterial Agents with Enhanced Activity against Pseudomonas aeruginosa” (2017), this text covers MIC and Activity for 5 compounds.

≈ marks a conversion by molar mass, not a printed value. A value given as a limit tells only on which side of the number the result lay.

Format in all cases: functional
The test system of assay [1] is Klebsiella pneumoniae. The assay can be described thus: Antibacterial activity against gram-negative Klebsiella pneumoniae KP194 by CLSI method. Put shortly: (§1)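 Broth microdilution MIC per CLSI in cation-adjusted Mueller Hinton broth, prepared fresh and held at 4 °C. Defibrinated horse blood added where appropriate. Compounds serially diluted in sterile deionized water. Strains from ATCC unless otherwise noted. Runs accepted when comparator antibiotics fell within QC ranges for ATCC quality control strains.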

The subject of assay [2] is Klebsiella pneumoniae. The assay can be described thus: Antibacterial activity against gram-negative Klebsiella pneumoniae KP153 harboring tet(A) by CLSI method. Put shortly:
(§2)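 CLSI broth microdilution MIC in fresh cation-adjusted Mueller Hinton broth, supplemented with defibrinated horse blood where appropriate. Compounds serially diluted in sterile deionized water. Runs accepted when comparator antibiotics against ATCC quality-control strains fell within recommended ranges.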

For assay [3], the system named is Burkholderia cenocepacia. The assay can be described thus: Antibacterial activity against gram-negative Burkholderia cenocepacia BC240 by CLSI method. The method in brief: (§3)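 Defibrinated horse blood added where appropriate. Compounds serially diluted in sterile deionized water. Strains from ATCC unless otherwise noted. Runs accepted when comparator antibiotics fell within QC ranges for ATCC quality control strains.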

Assay [4] has as its system Escherichia coli. The experiment in a line: Antibacterial activity against gram-negative Escherichia coli EC107 by CLSI method. Put shortly: as §1
Assay [5] relates to Staphylococcus aureus. The experiment in a line: Antibacterial activity against gram-positive Staphylococcus aureus SA158 harboring tet(K) by CLSI method. The method in brief: as §2
Assay [6] has as its system Staphylococcus aureus. The assay can be described thus: Antibacterial activity against gram-positive Staphylococcus aureus SA161 harboring tet(M) by CLSI method. The method in brief:
as §2

Assay [7] has as its system Streptococcus pneumoniae. The assay can be described thus: Antibacterial activity against gram-positive Streptococcus pneumoniae SP160 harboring tet(M) by CLSI method. The method in brief:
as §2

Assay [8] deals with Escherichia coli. The assay can be described thus: Antibacterial activity against gram-negative Escherichia coli EC155 harboring tet(A) by CLSI method. The method in brief: as §2
The test system of assay [9] is Pseudomonas aeruginosa. The assay can be described thus: Antibacterial activity against gram-negative Pseudomonas aeruginosa PA169 by CLSI method. Put shortly: as §3
For assay [10], the system named is Enterococcus faecalis. The assay can be described thus: Antibacterial activity against gram-positive Enterococcus faecalis EF159 harboring tet(M) by CLSI method. Put shortly: as §2
For assay [11], the system named is Stenotrophomonas maltophilia. The assay can be described thus: Antibacterial activity against gram-negative Stenotrophomonas maltophilia SM256 by CLSI method. The method in brief:
as §1

Assay [12] concerns Staphylococcus aureus. The experiment in a line: Antibacterial activity against gram-positive Staphylococcus aureus SA101 by CLSI method. Put shortly:
as §1

The test system of assay [13] is Streptococcus pneumoniae. The assay can be described thus: Antibacterial activity against gram-positive Streptococcus pneumoniae SP193 by CLSI method. Put shortly: as §1
Assay [14] deals with Proteus mirabilis. The assay can be described thus: Antibacterial activity against gram-negative Proteus mirabilis PM122 by CLSI method. The method in brief: as §3
Assay [15] has as its system Acinetobacter baumannii. The assay can be described thus: Antibacterial activity against gram-negative Acinetobacter baumannii AB250 by CLSI method. Put shortly:
as §1

The subject of assay [16] is Pseudomonas aeruginosa. The experiment in a line: Antibacterial activity against Pseudomonas aeruginosa PA1145 in BALB/c mouse model of lung infection administered as iv bid for 2 to 12 hrs of post-infection measured after 24 hrs. The method in brief: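 Female BALB/c mice (18–20 g) infected intranasally with ~2 x 10^7 CFU/mouse P. aeruginosa PA1145 (cystic fibrosis isolate) under light anesthesia. Dosing at 2 and 12 h post-infection, IV (compound, tigecycline, amikacin) or intranasal (tobramycin); n = 6 per group. Lungs harvested 24 h after treatment start, homogenized, plated on MacConkey agar, 37 °C overnight; CFU/g lung; Mann-Whitney vs T = 0 h or 24 h controls.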

The subject of assay [17] is Pseudomonas aeruginosa. The assay can be described thus: Antibacterial activity against Pseudomonas aeruginosa PA1145 in BALB/c mouse model of lung infection assessed as reduction in log10CFU per gram of lung at 40 mg/kg, iv bid administered 2 to 12 hrs of post-infection measured after 24 hrs relative to untreated control. Put shortly:
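Female BALB/c mice, 18 to 20 g, infected intranasally under light anesthesia with ~ 2 x 10^7 CFU/mouse of P. aeruginosa PA1145 (cystic fibrosis isolate) in 0.05 mL. Treatment at 2 and 12 h post-infection, IV, or intranasally for tobramycin; n = 6 per group. Lungs harvested 24 h after treatment began, homogenized, plated on MacConkey medium, incubated overnight at 37 °C in 5% CO2. CFU per gram lung compared with T = 24 h untreated control.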

Assay [18] deals with Enterococcus faecalis. The experiment in a line: Antibacterial activity against gram-positive Enterococcus faecalis EFs327 harboring tet(M) by CLSI method. Put shortly:
as §2

Assay [19] concerns Klebsiella pneumoniae. The assay can be described thus: Antibacterial activity against gram-negative Klebsiella pneumoniae KP457 harboring blacTX-M-15 extended spectrum beta-lactamase gene by CLSI method. The method in brief: as §2
In assay [20] the test system is Enterococcus faecium. The assay can be described thus: Antibacterial activity against gram-positive Enterococcus faecium EFm404 harboring tet(M) by CLSI method. The method in brief:
as §2

Assay [21] has as its system Enterobacter cloacae. The assay can be described thus: Antibacterial activity against gram-negative Enterobacter cloacae EC1603 harboring tet(A) by CLSI method. Put shortly: as §2
For assay [22], the system named is Pseudomonas aeruginosa. The experiment in a line: Antibacterial activity against gram-negative Pseudomonas aeruginosa PA555 by CLSI method. Put shortly: as §1
The test system of assay [23] is Proteus mirabilis. The assay can be described thus: Antibacterial activity against gram-negative Proteus mirabilis PM385 by CLSI method. Put shortly: as §1

With `CN1CCCCCC1c1cc(O)c2c(c1Cl)C[C@H]1C[C@H]3[C@H](N(C)C)C(O)=C(C(N)=O)C(=O)[C@@]3(O)C(O)=C1C2=O` (stereo partly specified), the MIC in assay [1] is 16 µg/mL (≈ 28.6 µM); in assay [2], 1 µg/mL (≈ 1.79 µM); in assay [3] it was 8 µg/mL (≈ 14.3 µM); in assay [4], 0.0625 µg/mL (≈ 0.112 µM); in assay [5], 0.0313 µg/mL (≈ 0.0559 µM); in assay [6] it was 2 µg/mL (≈ 3.57 µM). In addition, the MIC in [7] came to 0.5 µg/mL (≈ 0.893 µM); in assay [8], 2 µg/mL (≈ 3.57 µM); in [9] it was 32 µg/mL (≈ 57.1 µM); in assay [10], 2 µg/mL (≈ 3.57 µM); in assay [11], 0.5 µg/mL (≈ 0.893 µM); in [12], 0.25 µg/mL (≈ 0.446 µM). Further, the values for the MIC in assay [13], in assay [14] and in assay [15] were at most 0.0156 µg/mL, 4 µg/mL (≈ 7.14 µM) and 2 µg/mL (≈ 3.57 µM), respectively.

In turn, `NCC[C@H](O)C(=O)N[C@@H]1C[C@H](N)[C@@H](O[C@H]2O[C@H](CN)[C@@H](O)[C@H](O)[C@H]2O)[C@H](O)[C@H]1O[C@H]1O[C@H](CO)[C@@H](O)[C@H](N)[C@H]1O` [AMIKACIN] returned a minimum inhibitory concentration (MIC) in assay [16] of 4 µg/mL (≈ 6.83 µM). Moreover, the Activity in [17] is listed as 3.6 deltalog10CFU.

As for `CN1CCCC1c1cc(O)c2c(c1Cl)C[C@H]1C[C@H]3[C@H](N(C)C)C(O)=C(C(N)=O)C(=O)[C@@]3(O)C(O)=C1C2=O` (stereo partly specified), the MIC in assay [1] is 8 µg/mL (≈ 15 µM); in assay [2], 0.5 µg/mL (≈ 0.94 µM); in [3] it was 8 µg/mL (≈ 15 µM); in assay [4] it was at most 0.0156 µg/mL; in [5], at most 0.0156 µg/mL; in assay [6], 1 µg/mL (≈ 1.88 µM). For the same compound, the MIC is 0.5 µg/mL (≈ 0.94 µM) in assay [7]; 1 µg/mL (≈ 1.88 µM) in assay [8]; 16 µg/mL (≈ 30.1 µM) in assay [9]; 1 µg/mL (≈ 1.88 µM) in [10]; 0.125 µg/mL (≈ 0.235 µM) in assay [11]; 0.125 µg/mL (≈ 0.235 µM) in assay [12]. The results for the MIC in assay [13], in assay [14] and in [15] were at most 0.0156 µg/mL, 0.5 µg/mL (≈ 0.94 µM) and 0.5 µg/mL (≈ 0.94 µM), respectively.

As to `COc1c(C2CCCN2)cc(O)c2c1C[C@H]1C[C@H]3[C@H](N(C)C)C(O)=C(C(N)=O)C(=O)[C@@]3(O)C(O)=C1C2=O` (stereo partly specified), the MIC in [18] is 32 µg/mL (≈ 62.3 µM); in assay [19], 2 µg/mL (≈ 3.89 µM); in assay [20], 16 µg/mL (≈ 31.2 µM); in assay [3], above 32 µg/mL; in [4], 2 µg/mL (≈ 3.89 µM); in assay [5] it was 2 µg/mL (≈ 3.89 µM). In addition, the MIC is above 32 µg/mL in assay [21]; above 32 µg/mL in assay [6]; 4 µg/mL (≈ 7.79 µM) in assay [7]; 32 µg/mL (≈ 62.3 µM) in assay [22]; 4 µg/mL (≈ 7.79 µM) in assay [23]; above 32 µg/mL in [8]. Further, the values for the minimum inhibitory concentration (MIC) in [11], in assay [12] and in assay [15] were above 32 µg/mL, 8 µg/mL (≈ 15.6 µM) and above 32 µg/mL, respectively.

Take `CN(C)[C@@H]1C(O)=C(C(N)=O)C(=O)[C@@]2(O)C(O)=C3C(=O)c4c(O)cc(-c5ccncc5)c(Cl)c4C[C@H]3C[C@@H]12`: the MIC in assay [2] was above 32 µg/mL; in [3] it was 8 µg/mL (≈ 15.2 µM); in assay [4], 2 µg/mL (≈ 3.8 µM); in [5], 0.125 µg/mL (≈ 0.238 µM); in [6], 0.5 µg/mL (≈ 0.951 µM); in assay [7] it was 4 µg/mL (≈ 7.61 µM). Besides, the MIC in [8] is above 32 µg/mL; in assay [9], above 32 µg/mL; in assay [10], 0.5 µg/mL (≈ 0.951 µM); in [11], 2 µg/mL (≈ 3.8 µM); in [12], 0.125 µg/mL (≈ 0.238 µM); in assay [13], 0.25 µg/mL (≈ 0.475 µM). The minimum inhibitory concentration (MIC) in assay [14] was determined as 16 µg/mL (≈ 30.4 µM); in assay [15] it was 2 µg/mL (≈ 3.8 µM).

By MIC is commonly meant the smallest concentration in the dilution series that meets the test's criterion for growth inhibition. Low readings indicate greater potency, high ones weaker potency.
